pIC50: −log10 of the molar value.
Columns and labels:
[1] = target: T1, Prostaglandin G/H synthase 1 (Ovis aries, UniProt P05979); experiment: Inhibition of sheep COX1 pre-incubated for 5 mins before arachidonic acid substrate addition in presence of ethanol by peroxidase activity detection based oxygen electrode assay
T1 sequence (P05979 whole entry): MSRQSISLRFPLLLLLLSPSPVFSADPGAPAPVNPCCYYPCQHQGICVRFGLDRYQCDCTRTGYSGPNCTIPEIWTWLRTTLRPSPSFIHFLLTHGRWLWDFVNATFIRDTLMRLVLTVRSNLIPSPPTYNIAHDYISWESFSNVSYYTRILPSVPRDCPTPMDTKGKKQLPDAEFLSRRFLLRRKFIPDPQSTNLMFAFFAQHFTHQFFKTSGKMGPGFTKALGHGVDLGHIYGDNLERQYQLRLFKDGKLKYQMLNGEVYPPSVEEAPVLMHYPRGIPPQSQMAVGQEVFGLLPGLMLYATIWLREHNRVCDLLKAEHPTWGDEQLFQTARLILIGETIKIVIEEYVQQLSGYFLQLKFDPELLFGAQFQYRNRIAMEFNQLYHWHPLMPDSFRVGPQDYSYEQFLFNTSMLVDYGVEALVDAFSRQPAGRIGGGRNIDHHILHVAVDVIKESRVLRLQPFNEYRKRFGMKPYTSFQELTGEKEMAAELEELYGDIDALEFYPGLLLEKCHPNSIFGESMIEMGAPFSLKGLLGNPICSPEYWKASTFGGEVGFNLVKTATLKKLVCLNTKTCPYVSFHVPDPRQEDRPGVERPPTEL

[2] = target: T2, Prostaglandin G/H synthase 2 (Homo sapiens) (UniProt P35354); experiment: Inhibition of human COX2 at 30 uM pre-incubated for 10 mins before substrate addition by enzyme immunoassay
T2 sequence (whole entry): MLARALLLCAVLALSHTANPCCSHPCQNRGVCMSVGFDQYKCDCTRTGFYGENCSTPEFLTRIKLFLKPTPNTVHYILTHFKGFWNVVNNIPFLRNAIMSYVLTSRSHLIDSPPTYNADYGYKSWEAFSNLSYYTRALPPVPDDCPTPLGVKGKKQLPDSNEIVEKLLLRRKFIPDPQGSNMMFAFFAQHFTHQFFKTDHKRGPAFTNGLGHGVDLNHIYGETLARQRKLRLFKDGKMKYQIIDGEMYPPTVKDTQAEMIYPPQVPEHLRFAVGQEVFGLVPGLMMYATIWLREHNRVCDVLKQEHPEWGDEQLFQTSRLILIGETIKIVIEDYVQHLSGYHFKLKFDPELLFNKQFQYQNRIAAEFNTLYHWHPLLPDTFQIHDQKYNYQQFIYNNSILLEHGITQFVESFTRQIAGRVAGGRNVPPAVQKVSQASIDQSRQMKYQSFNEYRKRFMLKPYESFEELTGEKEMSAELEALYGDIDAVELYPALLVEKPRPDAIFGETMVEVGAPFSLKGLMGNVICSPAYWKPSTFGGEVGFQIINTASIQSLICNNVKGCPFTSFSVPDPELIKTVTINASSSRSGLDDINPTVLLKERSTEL
In short: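 Human COX-2 pre-incubated with inhibitor 10 min at 37 °C, then 5 μM arachidonic acid for 2 min at 37 °C. Reaction stopped with HCl, PGH2 reduced to PGF2α by SnCl2, and PGF2α quantified by competitive EIA with PG-acetylcholinesterase conjugate, absorbance 412 nm. Single test concentration 30 μM.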

[3] = target: T3, Prostaglandin G/H synthase 2 (Ovis aries, UniProt P79208); experiment: Inhibition of sheep COX2 pre-incubated for 5 mins before […] substrate addition by peroxidase activity detection based oxygen electrode assay
T3 sequence (P79208 whole entry): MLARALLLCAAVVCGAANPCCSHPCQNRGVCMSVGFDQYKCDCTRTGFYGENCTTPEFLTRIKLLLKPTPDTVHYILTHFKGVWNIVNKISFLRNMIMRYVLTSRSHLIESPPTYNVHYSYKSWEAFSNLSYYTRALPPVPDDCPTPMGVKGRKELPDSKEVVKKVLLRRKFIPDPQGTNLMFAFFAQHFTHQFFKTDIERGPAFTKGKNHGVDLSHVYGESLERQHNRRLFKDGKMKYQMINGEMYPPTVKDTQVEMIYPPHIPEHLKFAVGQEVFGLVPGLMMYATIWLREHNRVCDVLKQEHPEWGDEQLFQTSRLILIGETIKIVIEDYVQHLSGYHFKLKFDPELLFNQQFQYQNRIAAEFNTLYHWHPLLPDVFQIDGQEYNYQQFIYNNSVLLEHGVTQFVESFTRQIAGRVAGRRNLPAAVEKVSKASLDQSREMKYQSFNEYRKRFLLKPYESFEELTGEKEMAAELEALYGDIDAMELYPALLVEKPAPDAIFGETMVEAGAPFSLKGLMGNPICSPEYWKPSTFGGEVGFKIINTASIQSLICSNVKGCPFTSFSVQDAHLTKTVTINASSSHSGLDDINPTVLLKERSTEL

[4] = target: T1, Prostaglandin G/H synthase 1; experiment: Inhibition of ovine COX1 pre-incubated for 10 mins before arachidonic acid substrate addition by enzyme immunoassay
In short: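 Ovine COX-1 pre-incubated with inhibitor for 10 min at 37 °C, then 5 μM arachidonic acid for 2 min at 37 °C. Stopped with HCl; PGH2 reduced to PGF2α with SnCl2 and measured by competitive EIA (PG antibody, PG-acetylcholinesterase conjugate), absorbance at 412 nm.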

[5] = target: T1, Prostaglandin G/H synthase 1; experiment: Inhibition of sheep COX1 pre-incubated for 5 mins before arachidonic acid substrate addition in presence of DMSO by peroxidase activity detection based oxygen electrode assay
[6] = target: T4, Fatty-acid amide hydrolase 1 (Rattus norvegicus, UniProt P97612); experiment: Inhibition of FAAH in rat brain homogenates pre-incubated for 10 mins before addition of [3H]anandamide and [3H]AEA substrates for 30 mins by liquid scintillation counting; format: tissue-based; details: read-out: IC50
T4 sequence (P97612 whole entry): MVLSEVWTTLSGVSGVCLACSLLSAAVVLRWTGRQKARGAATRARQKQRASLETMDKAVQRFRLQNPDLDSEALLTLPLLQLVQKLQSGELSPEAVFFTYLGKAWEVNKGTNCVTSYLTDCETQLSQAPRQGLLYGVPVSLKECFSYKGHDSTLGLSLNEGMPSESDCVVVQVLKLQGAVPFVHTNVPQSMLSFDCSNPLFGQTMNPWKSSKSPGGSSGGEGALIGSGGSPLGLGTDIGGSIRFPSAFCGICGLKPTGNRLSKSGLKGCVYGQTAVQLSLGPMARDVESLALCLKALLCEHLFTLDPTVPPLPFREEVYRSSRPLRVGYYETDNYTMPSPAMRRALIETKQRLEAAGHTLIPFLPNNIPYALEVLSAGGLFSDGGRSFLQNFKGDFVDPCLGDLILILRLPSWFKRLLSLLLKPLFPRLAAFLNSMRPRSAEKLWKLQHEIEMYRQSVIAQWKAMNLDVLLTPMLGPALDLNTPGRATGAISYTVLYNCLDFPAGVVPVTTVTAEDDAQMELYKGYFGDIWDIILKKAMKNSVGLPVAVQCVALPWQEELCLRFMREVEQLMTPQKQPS
In short: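 Rat whole-brain homogenate (50 ug protein/sample) in 50 mM TRIS pH 7.4, 0.05 % fatty acid free BSA; inhibitor pre-incubated 10 min, then 1 uM unlabelled AEA plus 0.6 nM [3H]-AEA added for 30 min at 37°C. Stopped with cold 1:1 CHCl3/MeOH; aqueous phase counted.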

[7] = target: T4, Fatty-acid amide hydrolase 1; experiment: Inhibition of FAAH in Sprague-Dawley rat cerebellum membranes pre-incubated for 10 mins before addition of [3H]AEA substrate in presence of ethyl alcohol by liquid scintillation counting; format: cell membranes, Membrane

Cc1cccnc1NC(=O)C(C)c1ccc(CC(C)C)cc1 (configuration not stated)
pIC50 [1]: 3.62 | inhibition [2]: 30% | pIC50 [3]: 4.70 | pIC50 [4]: 3.77 | pIC50 [5]: 4.22 | pIC50 [6]: 4.18 | pIC50 [7]: 6.30

Reference: ChEMBL document CHEMBL2169800 (J Med Chem, 2012)
